This note sets out measurements from ChEMBL document CHEMBL4480390, “Cink4T, a quinazolinone-based dual inhibitor of Cdk4 and tubulin polymerization, identified via ligand-based virtual screening, for efficient anticancer therapy” (Eur J Med Chem, 2019).

pEC50, pIC50: −log10 of the molar value. Active and inactive are the calls of the source. No cut-off for these calls is given here.

Assay [1] has as its target Cyclin-dependent kinase 4/cyclin D1 (Homo sapiens) (UniProt P11802+P24385). Put plainly: Inhibition of recombinant human N-terminal GST-tagged CDK4 (S4 to E303 residues)/Cyclin D1 (Q4 to I295 residues) expressed in sf9 cells at 10 uM using RBCTF as substrate measured after 1 hr by ADP-glo luminescence assay relative to control.
Assay [2] addresses CDK9/cyclin T1 (Homo sapiens) (UniProt O60563+P50750). Put plainly: Inhibition of N-terminal GST-HIS6 fusion protein tagged human full length CDK9 (M1 to F372 residues)/N-terminal HIS6-fused human Cyclin-T1 (M1 to K726 residues) expressed in Sf9 cells at 10 uM using RBCTF as substrate measured after 1 hr by ADP-glo luminescence assay relative to control. In a few lines: (§1)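 ADP-Glo kinase assay with 200 ng Cdk-cyclin enzyme, ATP (125 µM in 2.5x mix) and 25 µg substrate (RBCTF or RBER-CHKtide, per Cdk). Buffer: Tris, MgCl2, BSA, DTT, MnCl2 cofactor, DMSO. Reaction 1 h at 21°C; ADP-Glo 40 min, then detection reagent 40 min. Luminescence read. IC50 by 4-parameter fit; three independent experiments.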

In a further assay the target is CDK2/Cyclin A2 (Homo sapiens, UniProt P24941). As to the kind of experiment: Inhibition of human full length N-terminal GST-fused CDK2 (M1 to L298 residues)/human full length Cyclin-A2 (M1 to L432 residues) expressed in Sf9 cells using histone H1 as substrate measured after 1 hr by ADP-glo luminescence assay. A general note: ADP-Glo turns the ADP formed in a reaction into a luminescent signal.

For assay [3], the target named is T1, Tubulin (Sus scrofa) (UniProt P02554+P02550). As to the kind of experiment: Inhibition of porcine tubulin polymerization at 5 uM incubated for 1 min by fluorescence based assay. The format is protein assay. The essentials: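 Compounds added from 10x stocks in duplicate and warmed at 37°C ≤1 min. Ice-cold tubulin pre-mix then added. Fluorescent reporter read at ex 360/em 460 nm for 60 min. Paclitaxel served as enhancer control, CaCl2 as inhibitor control.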

Another assay has as its system A549. Put plainly: cells. Particulars: Homo sapiens, A549, 72 h.
Another assay concerns Calu-1. Put plainly: cells. Particulars: Homo sapiens, Calu-1, 72 h.
In another assay the test system is MDA-MB-468. As to the kind of experiment: cells. Particulars: Homo sapiens, MDA-MB-468, 72 h.
In another assay the test system is T47D. Put plainly: cells. Particulars: Homo sapiens, 72 h.
Assay [4] concerns the target T1, Tubulin (Sus scrofa). Put plainly: Inhibition of porcine tubulin polymerization at 3 uM incubated for 1 min by fluorescence based assay. The format is protein assay.
For assay [5], the target named is Cyclin-dependent kinase 4/cyclin D1 (Homo sapiens, UniProt P11802). Put plainly: Inhibition of recombinant human N-terminal GST-tagged CDK4 (S4 to E303 residues)/Cyclin D1 (Q4 to I295 residues) expressed in sf9 cells using RBCTF as substrate measured after 1 hr by ADP-glo luminescence assay. In a few lines: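 ADP-Glo luminescence assay of Cdk4–cyclin D1 with RBCTF substrate, 200 ng enzyme, ATP 125 µM (2.5x working mix), Tris/MgCl2/BSA/DTT/MnCl2 buffer, 1 h at 21°C, then two 40-min reagent steps. IC50 from a four-parameter variable-slope sigmoidal fit of inhibition against concentration; mean ± SD from three independent experiments.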

Assay [6] concerns the target Cyclin-dependent kinase 1/cyclin B1 (Homo sapiens, UniProt P06493). As to the kind of experiment: Inhibition of recombinant human N-terminal GST/His6-tagged CDK1 (M1 to M297 residues)/CyclinB1 (M1 to V433 residues) expressed in Sf9 insect cells using RBCTF as substrate measured after 1 hr by ADP-glo luminescence assay.
The target of another assay is CDK9/cyclin T1 (Homo sapiens, UniProt P50750). As to the kind of experiment: Inhibition of N-terminal GST-HIS6 fusion protein tagged human full length CDK9 (M1 to F372 residues)/N-terminal HIS6-fused human Cyclin-T1 (M1 to K726 residues) expressed in Sf9 cells using RBCTF as substrate measured after 1 hr by ADP-glo luminescence assay.
A further assay deals with CDK6/cyclin D1 (Homo sapiens, UniProt Q00534). Put plainly: Inhibition of CDK6/cyclin D1 (unknown origin) using RBER-CHKtide as substrate measured after 1 hr by ADP-glo luminescence assay. Type of assay: protein-complex assay. In a few lines:
as §1

The next assay deals with T2, Cytochrome P450 1A1 (Homo sapiens, UniProt P04798).
T2 sequence (P04798 whole entry): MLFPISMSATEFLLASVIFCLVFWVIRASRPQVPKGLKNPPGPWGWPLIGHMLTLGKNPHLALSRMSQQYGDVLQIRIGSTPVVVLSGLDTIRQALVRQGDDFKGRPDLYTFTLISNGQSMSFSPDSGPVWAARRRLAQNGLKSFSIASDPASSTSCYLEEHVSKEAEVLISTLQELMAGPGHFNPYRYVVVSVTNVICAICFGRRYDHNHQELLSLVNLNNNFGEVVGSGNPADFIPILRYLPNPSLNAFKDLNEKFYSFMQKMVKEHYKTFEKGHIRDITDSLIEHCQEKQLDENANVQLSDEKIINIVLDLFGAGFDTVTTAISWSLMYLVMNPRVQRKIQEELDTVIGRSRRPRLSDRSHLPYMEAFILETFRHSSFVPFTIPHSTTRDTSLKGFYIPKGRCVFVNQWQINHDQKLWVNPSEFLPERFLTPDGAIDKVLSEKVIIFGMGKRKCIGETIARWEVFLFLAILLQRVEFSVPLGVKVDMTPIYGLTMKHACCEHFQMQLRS
As to the kind of experiment: Inhibition of recombinant human CYP1A1 expressed in baker's yeast-derived microsomes using 7-ethoxyresorufin as substrate by fluorescence assay. The format is ADME.

For a further assay, the target named is T3, Cytochrome P450 1A2 (Homo sapiens, UniProt P05177).
T3 sequence (P05177 whole entry): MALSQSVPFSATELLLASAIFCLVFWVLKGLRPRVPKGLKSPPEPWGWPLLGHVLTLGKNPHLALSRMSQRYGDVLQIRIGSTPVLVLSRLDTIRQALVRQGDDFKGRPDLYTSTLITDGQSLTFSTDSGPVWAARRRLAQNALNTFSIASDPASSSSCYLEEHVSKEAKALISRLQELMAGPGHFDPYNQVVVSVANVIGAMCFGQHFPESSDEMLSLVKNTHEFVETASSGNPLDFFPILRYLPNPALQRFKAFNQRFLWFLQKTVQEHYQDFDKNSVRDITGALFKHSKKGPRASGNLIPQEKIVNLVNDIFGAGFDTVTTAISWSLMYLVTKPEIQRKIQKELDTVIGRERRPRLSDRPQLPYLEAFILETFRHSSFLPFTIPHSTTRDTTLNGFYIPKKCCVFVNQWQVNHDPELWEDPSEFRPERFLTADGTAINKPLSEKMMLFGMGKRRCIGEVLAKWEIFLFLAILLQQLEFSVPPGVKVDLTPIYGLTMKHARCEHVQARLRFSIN
Put plainly: Inhibition of recombinant human CYP1A2 expressed in baker's yeast-derived microsomes using 3-cyano-7-ethoxycoumarin as substrate by fluorescence assay. The format is ADME.

A further assay addresses T4, Cytochrome P450 1B1 (Homo sapiens, UniProt Q16678).
T4 sequence (Q16678 whole entry): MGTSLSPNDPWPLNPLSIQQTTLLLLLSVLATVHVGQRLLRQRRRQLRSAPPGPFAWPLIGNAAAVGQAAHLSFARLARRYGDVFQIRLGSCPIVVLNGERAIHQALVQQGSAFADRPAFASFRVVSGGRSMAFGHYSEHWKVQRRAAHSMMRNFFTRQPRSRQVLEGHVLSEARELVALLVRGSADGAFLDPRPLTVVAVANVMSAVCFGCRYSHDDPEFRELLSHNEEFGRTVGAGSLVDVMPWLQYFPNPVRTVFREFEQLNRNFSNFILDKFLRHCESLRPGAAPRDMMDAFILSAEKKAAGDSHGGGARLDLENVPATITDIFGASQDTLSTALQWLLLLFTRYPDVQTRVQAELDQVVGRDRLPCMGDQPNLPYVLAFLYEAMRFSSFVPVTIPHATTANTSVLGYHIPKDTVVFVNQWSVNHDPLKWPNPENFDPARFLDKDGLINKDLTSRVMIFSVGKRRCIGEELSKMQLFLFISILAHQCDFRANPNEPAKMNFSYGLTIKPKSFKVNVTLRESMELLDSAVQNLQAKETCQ
Put plainly: Inhibition of recombinant human CYP1B1 expressed in baker's yeast-derived microsomes using 7-ethoxyresorufin as substrate by fluorescence assay.

A word on the inhibition: it is the drop in the measured response relative to a control, in per cent. One may read the pIC50 as the negative decadic logarithm of the IC50, by convention in mol/L. As usually defined, the pEC50 is the EC50 on a negative log10 scale, so that one unit is a factor of ten. Low values mean a large EC50, high ones a small EC50. For the compound `COc1cc(-c2nc3ccccc3c(=O)[nH]2)ccc1OS(C)(=O)=O`, the inhibition in assay [1] was 78%; in assay [2], -5%. The pIC50 on CDK2/Cyclin A2 was < 4.00. At Tubulin (Sus scrofa) [3], the inhibition entry was “Active”. The negative logarithm of the EC50 (pEC50) with A549 is 5.15; in the assay on Calu-1 it was 5.05; with MDA-MB-468 it was < 4.30; with T47D, 5.10.
With `CC(=O)O[C@H]1C(=O)[C@@]2(C)[C@H]([C@H](OC(=O)c3ccccc3)[C@]3(O)C[C@H](OC(=O)[C@H](O)[C@@H](NC(=O)c4ccccc4)c4ccccc4)C(C)=C1C3(C)C)[C@]1(OC(C)=O)CO[C@@H]1C[C@@H]2O`, the inhibition entry on Tubulin (Sus scrofa) [4] is “inactive”.
Take `CC(=O)c1c(C)c2cnc(Nc3ccc(N4CCNCC4)cn3)nc2n(C2CCCC2)c1=O`: the inhibition in [1] was 95%; in [2] it was -4%.
As for `COc1ccccc1NC(=O)COc1ccc(-c2nc3ccccc3c(=O)[nH]2)cc1OC`, in assay [1], the inhibition came out at 89%. Moreover, the pIC50 in assay [5] is 5.82; against CDK2/Cyclin A2, < 4.30; in assay [6] it was < 4.30; against CDK9/cyclin T1 it was < 4.00; against CDK6/cyclin D1, < 4.00; at Cytochrome P450 1A1, < 5.30. For the same compound, the negative-log IC50 (pIC50) on Cytochrome P450 1A2 and at Cytochrome P450 1B1 was < 5.30 in each case. The inhibition result at Tubulin (Sus scrofa) [3] was “Active”. In addition, the negative logarithm of the EC50 (pEC50) in the assay with A549 is 5.52; in the assay with Calu-1, 5.22; in the assay on MDA-MB-468, < 4.30; in the assay on T47D it was 5.40.
Take `COc1ccc(-c2nc3ccccc3c(=O)[nH]2)cc1OCC(=O)NC1CCCCC1`: the values for the inhibition in assay [1] and in assay [2] were 76% and 8%, respectively. For the same compound, the pIC50 in assay [5] was 5.42; on CDK2/Cyclin A2, < 4.00; in assay [6], < 4.30; at CDK9/cyclin T1, < 4.30; against CDK6/cyclin D1, < 4.00; on Cytochrome P450 1A1, < 5.30. Moreover, the pIC50 on Cytochrome P450 1A2 and on Cytochrome P450 1B1 was < 5.30 throughout. Besides, the inhibition entry on Tubulin (Sus scrofa) [3] was “Active”. In addition, the pEC50 was 5.12 with A549, 5.01 in the assay with Calu-1, < 4.30 with MDA-MB-468 and 5.09 with T47D.
Take `CC[C@]1(O)C[C@@H]2CN(CCc3c([nH]c4ccccc34)[C@@](C(=O)OC)(c3cc4c(cc3OC)N(C)[C@H]3[C@@](O)(C(=O)OC)[C@H](OC(C)=O)[C@]5(CC)C=CCN6CC[C@]43[C@@H]65)C2)C1`: on Tubulin (Sus scrofa) [4], the inhibition entry is “Active”.
